Experimental findings from ChEMBL document CHEMBL1140166, “Discovery of 1,4-substituted piperidines as potent and selective inhibitors of T-type calcium channels” (J Med Chem, 2008) are described below.

SMILES strings stand for the structures.

A short description of series [1]: Dissociation constant, pKa of the compound. It counts as physicochemical. A digest of the protocol: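 pKa was measured by potentiometric titration; calculated pKa values were also given from a pKa database.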
Series [2] can be described thus: Bioavailability in Wistar albino rat. The class given is ADME, organism-based. Particulars: in vivo.
The nature of series [3]: Cmax in Sprague-Dawley rat at 1 mg/kg, po. Particulars: in vivo. Details: dose 1 mg/kg, route oral. The class given is ADME, organism-based.
Series [4] is described as follows: AUC in rhesus monkey at 3 mg/kg, po. It counts as ADME, organism-based, Macaca mulatta. Details: dose 3 mg/kg, route oral. Particulars: plasma.
A short description of series [5]: Half life in Sprague-Dawley rat at 2 mg/kg, iv. The class given is ADME, organism-based. Details: dose 2 mg/kg, route intravenous. Particulars: in vivo.
A short description of series [6]: Ratio of drug level from cerebrospinal fluid to plasma in rat at 10 mg/kg, po after 9 hrs. It counts as ADME, organism-based, CSF/Plasma. Details: dose 10 mg/kg, route oral. In short, it runs like this: (§1)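 Rats given a single oral 10 mpk dose; brain, plasma and CSF levels measured; brain/plasma and CSF/plasma concentration ratios taken at 9 h after oral dosing.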

A short description of series [7]: Plasma clearance in Sprague-Dawley rat at 2 mg/kg, iv. The class given is ADME, organism-based. Set-up: dose 2 mg/kg, route intravenous.
Series [8] can be described thus: Half life in Beagle dog at 1 mg/kg, iv. It counts as ADME, organism-based, Canis lupus familiaris. Set-up: dose 1 mg/kg, route intravenous. Particulars: in vivo.
A short description of series [9]: AUC in Sprague-Dawley rat at 1 mg/kg, po. It counts as ADME, organism-based. Details: dose 1 mg/kg, route oral. Particulars: plasma.
Series [10] can be described thus: Oral bioavailability in rhesus monkey at 3 mg/kg. The class given is ADME, organism-based, Macaca mulatta. The conditions noted are these: in vivo.
A short description of series [11]: Oral bioavailability in Sprague-Dawley rat at 10 mg/kg. The conditions noted are these: in vivo. It counts as ADME, organism-based.
Series [12] is described as follows: AUC in Sprague-Dawley rat at 0.3 mg/kg, po. Details: dose 0.3 mg/kg, route oral. The conditions noted are these: plasma. It counts as ADME, organism-based.
A short description of series [13]: Cmax in Sprague-Dawley rat at 10 mg/kg, po. The conditions noted are these: in vivo. The class given is ADME, organism-based. Details: dose 10 mg/kg, route oral.
Series [14] can be described thus: Oral bioavailability in Beagle dog at 3 mg/kg. The class given is ADME, organism-based, Canis lupus familiaris. The conditions noted are these: in vivo.
Series [15] is described as follows: Plasma clearance in Beagle dog at 1 mg/kg, iv. It counts as ADME, organism-based, Canis lupus familiaris. Set-up: dose 1 mg/kg, route intravenous.
The nature of series [16]: Plasma clearance in rhesus monkey at 1 mg/kg, iv. The class given is ADME, organism-based, Macaca mulatta. Details: dose 1 mg/kg, route intravenous.
Series [17] can be described thus: Ratio of drug level from brain to plasma in rat at 10 mg/kg, po after 9 hrs. It counts as ADME, organism-based. Set-up: dose 10 mg/kg, route oral. A digest of the protocol:
as §1

The nature of series [18]: Cmax in rhesus monkey at 3 mg/kg, po. The class given is ADME, organism-based, Macaca mulatta. Details: dose 3 mg/kg, route oral. The conditions noted are these: in vivo.
Series [19] is described as follows: AUC in Beagle dog at 3 mg/kg, po. The conditions noted are these: plasma. It counts as ADME, organism-based, Canis lupus familiaris. Details: dose 3 mg/kg, route oral.
Series [20] is described as follows: Half life in rhesus monkey at 1 mg/kg, iv. It counts as ADME, organism-based, Macaca mulatta. Details: dose 1 mg/kg, route intravenous. Particulars: in vivo.
A short description of series [21]: AUC in Sprague-Dawley rat at 10 mg/kg, po. It counts as ADME, organism-based. Details: dose 10 mg/kg, route oral. The conditions noted are these: plasma.
The nature of series [22]: Cmax in Beagle dog at 3 mg/kg, po. The class given is ADME, organism-based, Canis lupus familiaris. Set-up: dose 3 mg/kg, route oral. The conditions noted are these: in vivo.

Consider `CC(C)(C)CCN1CCC(CNC(=O)c2cc(Cl)cc(Cl)c2)CC1`, for which the pKa (usually the pH at which an ionisable group is half protonated) in [1] came out at 8.7. Besides, the bioavailability (in general, dose-corrected exposure relative to a reference, in per cent) in series [2] was found to be 100%.

Consider `CC1(C)C[C@@H](CN2CCC(F)(CNC(=O)c3cc(Cl)cc(Cl)c3)CC2)CCO1`, for which the pKa in [1] turned out to be 7.9.

Turning to `CC(C)(C)C(=O)CN1CCC(CNC(=O)c2cc(Cl)cc(Cl)c2)CC1`, the pKa in series [1] came out at 8.

In series [1], `CC(C)(C)NC(=O)CN1CCC(CNC(=O)c2cc(Cl)cc(Cl)c2)CC1` gave a pKa of 7.6.

Turning to `CC(C)(C)CCN1CC[C@H](CNC(=O)c2cc(Cl)cc(Cl)c2)[C@H](F)C1`, in series [1], the pKa was 7.9. Further, the Cmax (usually the peak of the concentration-time curve) in series [3] worked out at 33 nM; in series [13], 432 nM; in series [18], 184 nM; in series [22], 1180 nM. Moreover, the AUC – broadly, the area under the concentration-time curve, a measure of exposure – in [4] is 2.4 µM·h; in series [9] it was 0.19 µM·h; in series [12] it was 0.01 µM·h; in series [19] it was 9.5 µM·h; in series [21] it was 3.1 µM·h. Besides, the half-life (in general, how long it takes for the measured level to halve) in series [5] was 4.9 h; in series [8], 10.8 h; in [20] it was 4.6 h. Moreover, the values for the Kp at 9 h in series [6] and in series [17] were 0.14 and 9, respectively. Besides, the clearance (as a rule, the rate of elimination divided by the concentration) in [7] turned out to be 41 mL/min/kg; in series [15], 9.1 mL/min/kg; in [16], 9.6 mL/min/kg. For the same compound, the bioavailability in [10] was 18%; in series [11], 30%; in series [14], 67%.

In series [1], `CC(C)(C)C(O)CN1CCC(CNC(=O)c2cc(Cl)cc(Cl)c2)CC1` (stereo not drawn) gave a pKa of 9.2.

`CC(C)(C)CCN1CC[C@@H](CNC(=O)c2cc(Cl)cc(Cl)c2)[C@H](F)C1` (relative stereo) showed a pKa in [1] of 6.7.
